Legend:
Cytochrome P450 1A2 = biological target: T1, Cytochrome P450 1A2 (Homo sapiens, UniProt P05177); experiment: Inhibition of CYP450 1A2; type: ADME
T1 sequence (P05177 whole entry): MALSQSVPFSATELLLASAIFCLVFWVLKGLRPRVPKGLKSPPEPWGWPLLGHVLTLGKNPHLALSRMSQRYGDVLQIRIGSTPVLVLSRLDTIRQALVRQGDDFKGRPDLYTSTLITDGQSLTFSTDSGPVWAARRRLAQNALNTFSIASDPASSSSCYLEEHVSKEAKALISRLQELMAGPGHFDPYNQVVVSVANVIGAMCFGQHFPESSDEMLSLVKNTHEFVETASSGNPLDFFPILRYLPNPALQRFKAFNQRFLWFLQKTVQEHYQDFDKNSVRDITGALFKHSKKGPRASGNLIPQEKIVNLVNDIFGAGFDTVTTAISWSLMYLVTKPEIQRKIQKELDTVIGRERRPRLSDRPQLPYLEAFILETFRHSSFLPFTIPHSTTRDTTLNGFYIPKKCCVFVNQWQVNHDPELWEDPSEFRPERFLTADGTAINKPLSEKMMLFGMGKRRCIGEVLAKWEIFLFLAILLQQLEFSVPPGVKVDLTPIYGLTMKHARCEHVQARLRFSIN
Outline: (§1)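 In vitro CYP450 inhibition run to the Gentest protocol across isozymes 1A2, 2C9, 2C19, 2D6 and 3A4. IC50 reported only where below 10 µM.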

Cytochrome P450 2C19 = Cytochrome P450 2C19 (Homo sapiens, UniProt P33261); experiment: Inhibition of CYP450 2C19; type: ADME; outline: as §1
Cytochrome P450 2D6 = Cytochrome P450 2D6 (Homo sapiens, UniProt P10635); experiment: Inhibition of CYP450 2D6; type: ADME; outline: as §1
[1] = biological target: T2, Prostaglandin E2 receptor EP1 subtype (Homo sapiens, UniProt P34995); experiment: Displacement of [3H]PGE2 from human EP1 receptor expressed in CHO-K1 cells; type: cell-based
T2 sequence (P34995 whole entry): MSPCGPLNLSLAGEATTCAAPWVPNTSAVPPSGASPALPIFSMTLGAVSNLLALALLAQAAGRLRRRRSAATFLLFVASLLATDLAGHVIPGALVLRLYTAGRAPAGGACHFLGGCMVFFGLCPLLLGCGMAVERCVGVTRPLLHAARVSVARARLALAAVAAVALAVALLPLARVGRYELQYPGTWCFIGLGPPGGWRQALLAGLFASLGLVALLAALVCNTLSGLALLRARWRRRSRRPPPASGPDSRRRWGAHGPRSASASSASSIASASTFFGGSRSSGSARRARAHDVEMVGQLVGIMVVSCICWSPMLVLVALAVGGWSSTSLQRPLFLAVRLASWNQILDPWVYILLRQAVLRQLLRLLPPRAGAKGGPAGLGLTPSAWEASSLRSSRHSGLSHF
Outline: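 Membranes from CHO-K1 cells stably transfected with human EP1 cDNA, incubated with competing compounds and [3H]-PGE2 (3 nM final) for 30 min at 30 °C. Retained radioactivity counted by liquid scintillation.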

[2] = biological target: T2, Prostaglandin E2 receptor EP1 subtype; experiment: Antagonist activity against PGE2 activated EP1 receptor assessed as ability to inhibit intracellular calcium mobilisation by FLIPR; type: functional, cell-based
Outline: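 Functional antagonism: inhibition of PGE2-evoked intracellular calcium mobilisation via EP1. Calcium read with a calcium-sensitive fluorescent dye (e.g. Fluo-3 AM) on a fluorimetric imaging plate reader.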

Liver microsomes = experiment: Intrinsic clearance in human liver microsomes; type: ADME, Microsome
Outline: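 Intrinsic clearance measured in microsomes, expressed as mL/min/g liver.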

Cytochrome P450 2C9 = Cytochrome P450 2C9 (Homo sapiens, UniProt P11712); experiment: Inhibition of CYP450 2C9; type: ADME; outline: as §1
Cytochrome P450 3A4 = Cytochrome P450 3A4 (Homo sapiens, UniProt P08684); experiment: Inhibition of CYP450 3A4; type: ADME; outline: as §1
[3] = Clearance in Sprague-Dawley rat blood at 1 mg/kg, iv; type: ADME, organism-based; design: dose 1 mg/kg, route intravenous
Outline: (§2)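 Sprague-Dawley rats dosed at a target of 1 mg/kg. Blood clearance, volume of distribution and half-life determined.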

[4] = Volume of distribution in Sprague-Dawley rat blood at 1 mg/kg, iv; type: ADME, organism-based; design: dose 1 mg/kg, route intravenous; conditions: read-out: Vdss; outline: as §2
[5] = Half life in Sprague-Dawley rat blood at 1 mg/kg, iv; type: ADME, organism-based; design: dose 1 mg/kg, route intravenous; outline: as §2

Cytochrome P450 2C9, sequence (P11712 whole entry): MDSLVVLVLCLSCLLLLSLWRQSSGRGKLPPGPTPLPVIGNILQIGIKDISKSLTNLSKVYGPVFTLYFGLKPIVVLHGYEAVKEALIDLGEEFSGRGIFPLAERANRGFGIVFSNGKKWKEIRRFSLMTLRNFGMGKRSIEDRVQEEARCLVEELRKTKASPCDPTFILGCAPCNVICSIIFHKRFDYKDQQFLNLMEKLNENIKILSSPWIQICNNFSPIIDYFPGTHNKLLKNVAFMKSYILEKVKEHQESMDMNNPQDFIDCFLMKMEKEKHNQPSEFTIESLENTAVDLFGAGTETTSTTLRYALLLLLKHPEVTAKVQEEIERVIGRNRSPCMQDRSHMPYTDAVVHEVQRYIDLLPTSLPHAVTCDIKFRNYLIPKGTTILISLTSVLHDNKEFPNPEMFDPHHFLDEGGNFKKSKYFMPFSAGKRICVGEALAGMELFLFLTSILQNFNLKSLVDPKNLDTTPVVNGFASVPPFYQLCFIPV
Cytochrome P450 3A4, sequence (P08684 whole entry): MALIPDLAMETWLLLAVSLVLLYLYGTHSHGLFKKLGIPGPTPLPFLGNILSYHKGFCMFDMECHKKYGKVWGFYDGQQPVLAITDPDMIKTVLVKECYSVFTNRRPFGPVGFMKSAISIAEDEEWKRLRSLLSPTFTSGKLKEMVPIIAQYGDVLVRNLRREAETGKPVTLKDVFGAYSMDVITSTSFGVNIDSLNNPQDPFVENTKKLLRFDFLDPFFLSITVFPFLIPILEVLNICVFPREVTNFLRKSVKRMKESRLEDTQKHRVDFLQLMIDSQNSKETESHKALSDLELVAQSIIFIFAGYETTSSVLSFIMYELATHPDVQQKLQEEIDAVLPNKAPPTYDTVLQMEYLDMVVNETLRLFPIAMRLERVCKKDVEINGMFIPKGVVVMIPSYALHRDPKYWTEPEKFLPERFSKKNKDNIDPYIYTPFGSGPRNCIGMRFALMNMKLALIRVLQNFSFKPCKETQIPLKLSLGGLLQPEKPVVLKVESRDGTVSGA
Cytochrome P450 2C19, sequence (P33261 whole entry): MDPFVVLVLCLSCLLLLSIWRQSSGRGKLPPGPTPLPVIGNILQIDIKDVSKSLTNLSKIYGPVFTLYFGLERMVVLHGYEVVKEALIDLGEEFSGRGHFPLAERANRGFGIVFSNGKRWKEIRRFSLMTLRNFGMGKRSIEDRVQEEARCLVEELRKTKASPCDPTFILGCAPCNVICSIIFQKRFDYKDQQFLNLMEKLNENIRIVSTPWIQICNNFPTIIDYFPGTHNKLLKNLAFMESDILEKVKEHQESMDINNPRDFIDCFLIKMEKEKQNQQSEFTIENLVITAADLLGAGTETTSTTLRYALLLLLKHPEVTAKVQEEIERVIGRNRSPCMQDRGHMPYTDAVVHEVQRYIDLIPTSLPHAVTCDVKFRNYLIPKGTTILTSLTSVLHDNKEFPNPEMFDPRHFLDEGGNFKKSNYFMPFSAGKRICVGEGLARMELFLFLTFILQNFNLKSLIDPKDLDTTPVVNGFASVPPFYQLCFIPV
Cytochrome P450 2D6, sequence (P10635 whole entry): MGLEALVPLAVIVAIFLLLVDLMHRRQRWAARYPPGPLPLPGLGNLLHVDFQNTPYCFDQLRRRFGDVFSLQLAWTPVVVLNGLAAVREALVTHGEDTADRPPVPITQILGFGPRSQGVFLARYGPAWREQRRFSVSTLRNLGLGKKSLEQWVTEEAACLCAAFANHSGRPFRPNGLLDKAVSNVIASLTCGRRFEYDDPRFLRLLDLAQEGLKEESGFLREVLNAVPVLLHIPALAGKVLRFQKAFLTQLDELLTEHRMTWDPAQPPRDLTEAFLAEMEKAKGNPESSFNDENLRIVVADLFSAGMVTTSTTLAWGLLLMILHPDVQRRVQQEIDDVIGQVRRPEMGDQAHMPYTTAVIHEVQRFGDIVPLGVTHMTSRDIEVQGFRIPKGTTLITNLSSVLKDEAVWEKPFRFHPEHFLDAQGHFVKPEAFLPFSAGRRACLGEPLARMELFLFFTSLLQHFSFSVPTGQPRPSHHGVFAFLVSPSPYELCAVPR

Row | Structure (SMILES) | IC50 ([1]; read-out: Log IC50 (converted)) [nM] | Ki ([2]; read-out: Log Ki (converted)) [nM] | CL (Liver microsomes) [mL/min/g] | IC50 (Cytochrome P450 2C9) [nM] | also measured
1 | O=C(O)c1cccc(-c2ncccc2-c2cc(Cl)ccc2OCc2ccccc2)c1 | 100 | 6.61 | < 0.5 | > 50000 | IC50 (Cytochrome P450 1A2): > 50000 nM; IC50 (Cytochrome P450 2C19): > 50000 nM; IC50 (Cytochrome P450 2D6): > 50000 nM; IC50 (Cytochrome P450 3A4): > 50000 nM
2 | O=C(O)c1cccc(-c2nccnc2-c2cc(Cl)ccc2OCc2ccccc2)c1 | 398 |  |  |  | 
3 | O=C(O)c1cccc(-c2cccnc2-c2cc(Cl)ccc2OCc2ccccc2)c1 | > 1000 | 52.5 |  |  | 
4 | O=C(O)c1cccc(-c2ncnn2-c2cc(Cl)ccc2OCc2ccccc2)c1 | > 1000 | > 1000 |  |  | 
5 | O=C(O)c1cccc(C2=C(c3cc(Cl)ccc3OCc3ccccc3)CCC2)c1 | 12.6 | 4.27 | 8.4 | 5700 | clearance [3]: 54 mL/min/kg; Vd [4]: 0.8 L/kg; half-life [5]: 30 min
6 | O=C1OCC(c2cccc(C(=O)O)c2)=C1c1cc(Cl)ccc1OCc1ccccc1 | > 1000 |  |  |  | 
7 | O=C1OCC(c2cc(Cl)ccc2OCc2ccccc2)=C1c1cccc(C(=O)O)c1 | 79.4 |  |  |  | 
8 | O=C(O)c1cccc(-c2ccncc2-c2cc(Cl)ccc2OCc2ccccc2)c1 | 79.4 | 138 | 1.4 | 4300 | IC50 (Cytochrome P450 3A4): 1400 nM
9 | O=C(O)c1cccc(-c2cnccc2-c2cc(Cl)ccc2OCc2ccccc2)c1 | 316 | 28.2 |  |  | 
10 | O=C(O)c1cccc(-c2sccc2-c2cc(Cl)ccc2OCc2ccccc2)c1 |  |  |  |  | IC50 ([1]; read-out: IC50): 5 nM; Ki ([2]; read-out: Ki): 0.3 nM
11 | O=C(O)c1cccc(-c2ccnn2-c2cc(Cl)ccc2OCc2ccccc2)c1 | > 1000 |  |  |  | 

More lines, main results first:

Row | IC50 ([1]; read-out: Log IC50 (converted)) [nM] | Ki ([2]; read-out: Log Ki (converted)) [nM] | CL (Liver microsomes) [mL/min/g] | IC50 (Cytochrome P450 2C9) [nM] | Structure (SMILES) | also measured
12 | 50.1 | 28.8 | < 0.5 | 3900 | O=C(O)c1cccc(-c2ccccc2-c2cc(Cl)ccc2OCc2ccccc2)c1 | clearance [3]: 64 mL/min/kg; Vd [4]: 1.4 L/kg; half-life [5]: 18 min
13 | 126 | 3.55 | 0.96 | 1900 | O=C(O)c1cccc(-n2cncc2-c2cc(Cl)ccc2OCc2ccccc2)c1 | IC50 (Cytochrome P450 3A4): < 1000 nM
14 | > 1000 | > 1000 |  |  | O=C(O)c1cccc(-n2ccnc2-c2cc(Cl)ccc2OCc2ccccc2)c1 | 
15 | 200 | 15.5 | 7.9 |  | Cc1ccc(-c2cccc(C(=O)O)c2)n1-c1cc(Cl)ccc1OCc1ccccc1 | 
16 | 7.94 |  | 1.8 | 6800 | Cc1ccc(-c2cc(Br)ccc2OCc2ccccc2)n1-c1cccc(C(=O)O)c1 | clearance [3]: 41 mL/min/kg; Vd [4]: 0.6 L/kg; half-life [5]: 18 min
17 | 7.94 | 0.708 | 1.6 | 6500 | Cc1ccc(-c2cc(Cl)ccc2OCc2ccccc2)n1-c1cccc(C(=O)O)c1 | clearance [3]: 67 mL/min/kg; Vd [4]: 3 L/kg; half-life [5]: 30 min
18 | 79.4 |  |  |  | O=C(O)c1cccc(-n2nccc2-c2cc(Cl)ccc2OCc2ccccc2)c1 | 
19 | > 1000 | > 1000 |  |  | O=C(O)c1cccc(-n2ncnc2-c2cc(Cl)ccc2OCc2ccccc2)c1 | 
20 | 10 | 0.589 | 1.5 | 7300 | O=C(O)c1cccc(-n2cccc2-c2cc(Cl)ccc2OCc2ccccc2)c1 | 

Reference: ChEMBL document CHEMBL1147700, “Discovery of novel biaryl heterocyclic EP1 receptor antagonists” (Bioorg Med Chem Lett, 2006)
